A short description of assay [1]: Antioxidant activity assessed as radical scavenging activity measured after 30 mins by DPPH assay. The class given is functional. The method in brief:
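Test compounds in methanol, two-fold serial dilution to final 3.125–400 µM, incubated 30 min with DPPH in methanol (stated final […]) at room temperature in the dark. Absorbance read at 517 nm. Trolox and L-ascorbic acid served as positive references. Activity expressed as EC50.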
(In general: Loss of DPPH colour is used to gauge radical scavenging.)

In assay [2] the target is T1, Prostaglandin G/H synthase 2 (Homo sapiens) (UniProt P35354).
T1 sequence (whole entry): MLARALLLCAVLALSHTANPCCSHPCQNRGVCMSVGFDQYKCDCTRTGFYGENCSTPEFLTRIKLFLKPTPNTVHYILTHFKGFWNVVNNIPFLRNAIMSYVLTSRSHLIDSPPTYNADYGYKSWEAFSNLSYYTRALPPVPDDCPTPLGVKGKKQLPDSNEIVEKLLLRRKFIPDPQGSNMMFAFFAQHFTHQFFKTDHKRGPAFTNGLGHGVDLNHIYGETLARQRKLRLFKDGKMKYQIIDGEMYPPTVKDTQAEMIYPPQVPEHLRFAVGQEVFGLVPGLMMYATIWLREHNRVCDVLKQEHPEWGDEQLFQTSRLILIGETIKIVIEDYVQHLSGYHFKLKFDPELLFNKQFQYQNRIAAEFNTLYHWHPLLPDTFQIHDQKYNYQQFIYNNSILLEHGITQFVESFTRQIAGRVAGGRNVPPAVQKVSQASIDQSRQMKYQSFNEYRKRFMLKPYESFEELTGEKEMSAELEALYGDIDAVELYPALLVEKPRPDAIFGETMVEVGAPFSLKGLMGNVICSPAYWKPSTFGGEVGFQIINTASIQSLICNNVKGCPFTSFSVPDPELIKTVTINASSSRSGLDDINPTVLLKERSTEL
Nature of the assay: Inhibition of human recombinant COX-2 assessed as reduction in PGE2 level using 10 uM arachidonic acid as substrate at 20 uM preincubated with enzyme for 5 mins followed by substrate addition and measured after 20 mins by ELISA relative to control. The settings on record: time 25.0 min. The method in brief:
(§1)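 Enzyme in 100 mM Tris pH 8.0 with 5 µM porcine hematin, 18 mM L-epinephrine and 50 µM Na2EDTA. Compound in DMSO (DMSO blank) 5 min at room temperature. Arachidonic acid (10 µM) added, 20 min at 37°C. Stopped with 10% formic acid, diluted 1:15, PGE2 measured by ELISA at 405 nm as % inhibition versus blank. At least three experiments in at least duplicate. Non-active below 50% inhibition at 20 µM.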
(An ELISA detects its analyte on a solid surface through an enzyme-linked reagent.)

Assay [3] concerns the target T2, Prostaglandin G/H synthase 1 (Ovis aries) (UniProt P05979).
T2 sequence (whole entry): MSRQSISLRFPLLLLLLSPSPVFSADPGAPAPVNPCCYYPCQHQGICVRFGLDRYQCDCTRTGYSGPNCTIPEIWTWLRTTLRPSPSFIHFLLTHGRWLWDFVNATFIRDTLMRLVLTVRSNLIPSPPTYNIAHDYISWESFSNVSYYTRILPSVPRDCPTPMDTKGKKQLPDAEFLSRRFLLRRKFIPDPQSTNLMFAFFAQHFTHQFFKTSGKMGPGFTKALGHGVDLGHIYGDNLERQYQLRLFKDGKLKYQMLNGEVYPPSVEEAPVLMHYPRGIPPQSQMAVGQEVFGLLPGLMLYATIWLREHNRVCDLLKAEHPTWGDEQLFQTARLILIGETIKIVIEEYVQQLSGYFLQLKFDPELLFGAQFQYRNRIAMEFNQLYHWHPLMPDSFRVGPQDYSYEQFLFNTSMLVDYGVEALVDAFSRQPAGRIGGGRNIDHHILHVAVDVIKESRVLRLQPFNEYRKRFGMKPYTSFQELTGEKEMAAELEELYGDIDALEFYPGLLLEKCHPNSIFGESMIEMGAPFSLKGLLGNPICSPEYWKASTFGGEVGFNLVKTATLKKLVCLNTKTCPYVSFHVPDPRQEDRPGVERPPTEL
Nature of the assay: Inhibition of ovine COX-1 assessed as reduction in PGE2 level using 10 uM arachidonic acid as substrate at 20 uM preincubated with enzyme for 5 mins followed by substrate addition and measured after 20 mins by ELISA relative to control. The settings on record: time 25.0 min. Put shortly: as §1

In assay [4] the target is T3, Polyunsaturated fatty acid 5-lipoxygenase (Homo sapiens, UniProt P09917).
T3 sequence (P09917 whole entry): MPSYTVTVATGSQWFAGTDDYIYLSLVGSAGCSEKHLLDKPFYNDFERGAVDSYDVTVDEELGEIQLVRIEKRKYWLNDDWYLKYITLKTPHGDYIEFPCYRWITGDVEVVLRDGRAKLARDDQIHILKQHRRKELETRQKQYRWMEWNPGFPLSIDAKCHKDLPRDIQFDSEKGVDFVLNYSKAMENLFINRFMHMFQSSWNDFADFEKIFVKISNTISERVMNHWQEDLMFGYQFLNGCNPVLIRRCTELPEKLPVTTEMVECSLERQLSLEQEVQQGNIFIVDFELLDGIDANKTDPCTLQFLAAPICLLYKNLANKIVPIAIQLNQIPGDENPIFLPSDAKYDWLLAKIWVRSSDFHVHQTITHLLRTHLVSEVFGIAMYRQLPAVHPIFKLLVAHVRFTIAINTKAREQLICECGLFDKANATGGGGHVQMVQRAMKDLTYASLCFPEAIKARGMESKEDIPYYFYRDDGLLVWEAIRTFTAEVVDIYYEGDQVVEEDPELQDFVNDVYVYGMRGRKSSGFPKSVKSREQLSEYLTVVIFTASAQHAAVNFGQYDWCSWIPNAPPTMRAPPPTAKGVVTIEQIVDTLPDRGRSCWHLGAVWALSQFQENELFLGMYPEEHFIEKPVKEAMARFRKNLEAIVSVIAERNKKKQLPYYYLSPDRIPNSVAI
Nature of the assay: Inhibition of human recombinant 5-LOX assessed as reduction in LTB4 level using 800 uM arachidonic acid as substrate preincubated with enzyme for 10 mins followed by substrate addition and measured after 10 mins by ELISA. The method in brief: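 Human recombinant 5-LOX, 1 unit per reaction, in PBS pH 7.4 containing 1 mM Na2EDTA and 200 µM ATP. Compound in DMSO (DMSO blank) held 10 min at 4°C. CaCl2 added, reaction started with arachidonic acid (800 µM solution) for 10 min at 37°C. Formic acid stop, 1:15 dilution, LTB4 measured by ELISA as % inhibition versus blank. At least three experiments in at least duplicate.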

Assay [5] deals with T4, Prostaglandin G/H synthase 2 (Homo sapiens, UniProt P35354).
T4 sequence (P35354 whole entry): T1 sequence (whole entry)
The assay is described as follows: Inhibition of human recombinant COX-2 assessed as reduction in PGE2 level using 10 uM arachidonic acid as substrate preincubated with enzyme for 5 mins followed by substrate addition and measured after 20 mins by ELISA.

The target in assay [6] is T5, Prostaglandin G/H synthase 1 (Ovis aries, UniProt P05979).
T5 sequence (P05979 whole entry): T2 sequence (whole entry)
The assay is described as follows: Inhibition of ovine COX-1 assessed as reduction in PGE2 level using 10 uM arachidonic acid as substrate preincubated with enzyme for 5 mins followed by substrate addition and measured after 20 mins by ELISA. Put shortly: as §1

Assay [7] is described as follows: Selectivity index, ratio of IC50 for ovine COX-1 to IC50 for human recombinant COX-2.
Assay [8] concerns the target T6, Polyunsaturated fatty acid 5-lipoxygenase (Homo sapiens) (UniProt P09917).
T6 sequence (whole entry): T3 sequence (P09917 whole entry)
The assay is described as follows: Inhibition of human recombinant 5-LOX assessed as reduction in LTB4 level using 800 uM arachidonic acid as substrate at 5 uM preincubated with enzyme for 10 mins followed by substrate addition and measured after 10 mins by ELISA relative to control. The settings on record: time 20.0 min. Put shortly:
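Human recombinant 5-LOX, 1 unit per reaction, in PBS pH 7.4 containing 1 mM Na2EDTA and 200 µM ATP. Compound in DMSO (DMSO blank) held 10 min at 4°C. CaCl2 added, reaction started with arachidonic acid (800 µM solution) for 10 min at 37°C. Formic acid stop, 1:15 dilution, LTB4 measured by ELISA as % inhibition versus blank. At least three experiments in at least duplicate. Non-active cutoff below 50% inhibition at 5 µM.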

The term EC50 denotes the concentration that produces a half-maximal response. As for `Cc1c(C)c2c(c(C)c1O)CCC(C)(C(=O)O)O2` (stereo not drawn) [TROLOX], the EC50 in assay [1] was found to be 32500 nM.

In general, inhibition refers to how much of the control response was suppressed. As a reminder, the IC50 is the concentration needed to halve the response being measured. Turning to `CCCCCc1cc(O)cc(OC)c1O`, the inhibition in assay [2] and in assay [3] was < 50% each time. Besides, the IC50 in assay [4] was found to be 940 nM.

Take `CCCCCc1cc(OC(C)=O)cc(OC)c1OC(C)=O`: the inhibition in assay [2] and in assay [3] was < 50% throughout. The IC50 in assay [4] stood at 1090 nM.

`COc1cc(O)cc(Br)c1O`: the values for the IC50 in assay [5], in assay [6] and in assay [4] were 4810 nM, 6110 nM and 1140 nM, respectively. In addition, the Ratio IC50 in assay [7] turned out to be 1.27.

For `CCCCCC1=CC(=O)C=C(OC)C1=O` [Primin], the IC50 was determined as 1900 nM in assay [5], 18900 nM in assay [6] and 1370 nM in assay [4]. Moreover, the Ratio IC50 in assay [7] came out at 9.96.

On to `CCCCCCCCCCCCCc1cc(OC(C)=O)cc(OC)c1OC(C)=O`, for which the inhibition in assay [2] and in assay [3] was < 50% in each case. The IC50 in assay [4] came out at 1020 nM.

In the case of `COC1=CC(=O)C=C(Br)C1=O`, the IC50 in assay [5] is 4480 nM; in assay [6], 15600 nM; in assay [4], 1670 nM. For the same compound, in assay [7], the Ratio IC50 amounted to 3.47.

For the compound `CCCCCCCCCCCCCCCc1cc(O)cc(O)c1` [CARDOL], the IC50 in assay [5] stood at 2360 nM; in assay [6], 5610 nM. The Ratio IC50 in assay [7] was found to be 2.38. For the same compound, the inhibition in assay [8] is < 50%.

For `CCCCCCCCCCCCCCCc1cc(O)cc(OC)c1O`, the IC50 in assay [5] was found to be 2710 nM; in assay [6], 2650 nM; in assay [4], 140 nM. The Ratio IC50 in assay [7] came to 0.98.

On to `CCCCCCCCCCCCCCCC1=CC(=O)C=C(OC)C1=O`, for which the figures for the concentration for half-maximal inhibition (IC50) in assay [5] and in assay [4] were 8970 nM and 790 nM, respectively. Moreover, in assay [3], the inhibition was < 50%.

On to `CCCCCc1cc(O)cc(OC)c1`, for which the IC50 in assay [5] turned out to be 15900 nM. Besides, the inhibition in assay [3] and in assay [8] was < 50% throughout.

As to `O=C1O[C@H]([C@@H](O)CO)C(O)=C1O` [ASCORBIC ACID], the EC50 in assay [1] was found to be 31100 nM.

Consider `CCCCCC1=CC(=O)C=C(OC)C1=N`, for which the IC50 is 5820 nM in assay [5], 15800 nM in assay [6] and 1010 nM in assay [4]. The Ratio IC50 in assay [7] was determined as 2.71.

As for `CCCCCc1cccc(OC)c1O`, the IC50 worked out at 4650 nM in assay [5], 5420 nM in assay [6] and 3720 nM in assay [4]. Also, in assay [7], the Ratio IC50 turned out to be 1.17.

In the case of `CCCCCc1cc(O)cc(O)c1` [WHILE OLIVETOL], the IC50 in assay [5] was determined as 17300 nM; in assay [6], 13600 nM. Besides, in assay [7], the Ratio IC50 stood at 0.79. For the same compound, the inhibition in assay [8] is < 50%.

Consider `COC1=CC(=O)C=C(Br)C1OC(C)=O` (stereo not drawn), for which the EC50 in assay [1] was determined as 45600 nM. The inhibition in assay [2] and in assay [3] was < 50% each time. Also, the IC50 in assay [4] was determined as 170 nM.

As to `CCCCCCCCCCCCCc1cc(O)cc(OC)c1O`, the IC50 was 1550 nM in assay [5], 3380 nM in assay [6] and 1490 nM in assay [4]. Further, the Ratio IC50 in assay [7] is 2.18.

With `CCCCCCCCCCCCCC1=CC(=O)C=C(OC)C1=O`, the figures for the IC50 in assay [5], in assay [6] and in assay [4] were 880 nM, 250 nM and 1050 nM, respectively.

Regarding `CCCCCCCCCCCCCc1cc(O)cc(O)c1`, the IC50 in assay [5] was found to be 2740 nM; in assay [6], 2380 nM. Also, in assay [7], the Ratio IC50 worked out at 0.87. The inhibition in assay [8] is < 50%.

Take `CCCCCCCCCCCc1cc(O)cc(OC)c1O`: the figures for the IC50 in assay [5], in assay [6] and in assay [4] were 550 nM, 1070 nM and 280 nM, respectively. Further, in assay [7], the Ratio IC50 was 1.95.

Source of the values: ChEMBL document CHEMBL4706530, “Synthesis, inhibitory activity and in silico docking of dual COX/5-LOX inhibitors with quinone and resorcinol core” (Eur J Med Chem, 2020).
